Insulin prom up: MIN6 insulin promoter up-regulation. MIN6 insulin promoter-GFP reporter, high-content imaging; stronger effect = higher value. 190,000 tested, 0.3% active. z-score at 5 µM;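 active means z-score above 3 at 5 µM with at least 500 cells counted in the well; inconclusive means wells under 500 cells, flagged as cytotoxic or low count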
Autophagy mod: alters autophagy in cells. MEF GFP-LC3 puncta imaging; test concentration mostly 10 µM. calls only at 10 µM (by protocol). 190,000 tested, 0.98% active. AID 463193;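 active means percentage of spot-positive cells more than 3 SD above its plate mean, without a fluorescence outlier flag or 80% toxicity; inconclusive means no clear call, values can overlap the other calls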
KCC2 mod: KCC2 (human) Cl- transport modulation; 190,000 tested, 2.2% active; AID 1456; Q9H2X9; B-score of Tl+ flux slope (higher = more flux/activation; lower = inhibition) at 10 µM; KCC2 cells, thallium flux FluoZin-2 fluorescence;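 active means thallium flux slope and its plate-corrected score both differing from the plate sample mean at a set confidence after two filtering rounds, in either direction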;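 further: slope of fluorescence scaled to starting intensity during 10 to 20 s after thallium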
SKKanGAS inh: SKKanGAS growth inhibition | AID 1662 | inhibition, % at 7.5 µM | 300,000 tested, 1.3% active | S. pyogenes SKKanGAS, kanamycin growth, BacTiter-Glo, 6 h;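 active means mean replicate score, as percent of positive control median, at least 50; inconclusive means mean below 50 but one replicate at or above 50; inactive means mean and every replicate below 50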;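 further: strain carries kanamycin resistance gene driven by streptokinase promoter and grows in 40 µg/ml kanamycin; loss of luminescence reflects streptokinase promoter inhibition or plain growth inhibition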
Rad51 HR inh: Rad51 (human) homologous recombination inhibition. inhibition, % at 10 µM. Q06609. AID 1385. 200,000 tested, 0.085% active. hRad51 DNA strand exchange, fluorescence dequenching;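 active means inhibition above 40% at the single screening dose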
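System: hRad51 filaments on single-stranded DNA; reagent: Fluorescein- and BHQ1-tagged 47-mer duplex; compound dosing: one concentration, 10 µM final; timing: filaments 15 min 37 °C, then compound 30 min; measured by: fluorescein emission 520 nm, excitation 485 nm; benchmarks: per-plate controls and blanks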
WT yeast gro inh: growth inhibition of WT yeast, mitochondrial fusion screen; mitochondrial fusion phenotypic screen, WT strain; AID 1362; inhibition, % at 10 µM; 190,000 tested, 2.1% active; in the data active means inhibition above about 58%; tested in S. cerevisiae
Each line names hits and unclear results; the compound was inactive in the other large screens. In the library only some 4.2% were active in any assay of this set; here they are far more common.

Cc1ccc(SC[C@H](C)CN2CC[C@H](C(C)(C)C)CCC2=O)cc1	none (no result: Insulin prom up, Autophagy mod, KCC2 mod, Rad51 HR inh, WT yeast gro inh)
O=C(Nc1cccc(-c2csc(Nc3cccc(C(F)(F)F)c3)n2)c1)c1cc([N+](=O)[O-])cc(C(F)(F)F)c1	Insulin prom up inconclusive, SKKanGAS inh 77.4 (no result: Autophagy mod, WT yeast gro inh)
OC(CNCC(c1ccc(Cl)cc1Cl)c1c[nH]c2ccccc12)c1ccccc1 (centres undefined)	SKKanGAS inh 79.5
Nc1cc(=O)[nH]c(SCC(=O)NNC(=O)Cc2ccccc2)n1	none
COc1ccccc1-n1c(SCC(=O)Nc2ccc(F)cc2)nc2c(c1=O)SCC2	none
O=C(Cn1nnc(-c2ccccc2)n1)N/N=C/c1cccc([N+](=O)[O-])c1O	SKKanGAS inh 90
O=C(CCC(=O)N1CCN(Cc2ccc(F)cc2)CC1)Nc1nnc(C(F)(F)F)s1	none (no result: Insulin prom up, Autophagy mod, KCC2 mod, Rad51 HR inh, WT yeast gro inh)
COc1ccc(NC(=O)c2c[nH]n3c(=O)cc(C4CCN(C(=O)OC(C)(C)C)CC4)nc23)cc1Cl	SKKanGAS inh 52 (no result: Rad51 HR inh)
CCC1=NN2C(=N)/C(=C/c3cc(C)n(Cc4ccccc4)c3C)C(=O)N=C2S1	none (no result: Autophagy mod, WT yeast gro inh)
COc1cc(/C=C2/SC(=S)N(CC(=O)O)C2=O)ccc1OC(=O)c1ccco1	none (no result: Insulin prom up, Autophagy mod, KCC2 mod, Rad51 HR inh, WT yeast gro inh)
CCSc1nnc(CNC(=O)C23CC4CC(CC(C4)C2)C3)n1C1CCCCC1	none
CSc1ccccc1NC(=O)CN(C)C(=O)C1CCN(C(=O)Nc2ccccc2)CC1	none (no result: Insulin prom up, Autophagy mod, KCC2 mod, Rad51 HR inh, WT yeast gro inh)
CCOC(=O)c1c(NS(=O)(=O)c2cccc(OC)c2)sc2c1CCC2	KCC2 mod 38
c1ccc2c(c1)sc1nnnn12	WT yeast gro inh 66 (no result: KCC2 mod, Rad51 HR inh)
S=c1[nH]nc(COc2ccc3ccccc3c2)o1	KCC2 mod -5.7 (no result: Insulin prom up)
Cc1ccc(NNc2c(C)nc3ccccc3nc2=O)cc1	none
N#Cc1c(-c2ccc(Br)cc2)nc2n(c1=O)CCCS2	none (no result: KCC2 mod)
O=C(COC(=O)c1ccc([N+](=O)[O-])s1)Nc1ccccc1	WT yeast gro inh 70
Cc1ccc(Sc2ccc(C(=O)N3CCOCC3)cc2[N+](=O)[O-])cc1	none (no result: Insulin prom up, Autophagy mod, KCC2 mod, Rad51 HR inh, WT yeast gro inh)
CCCCN(C(=O)c1cc(Cl)nc2ccccc12)c1c(N)n(CCCC)c(=O)[nH]c1=O	none (no result: Insulin prom up, Autophagy mod, KCC2 mod, Rad51 HR inh, WT yeast gro inh)
CC1(C)CC(=O)C2=C(C1)OC(N)=C(C#N)C2c1cc2c(cc1[N+](=O)[O-])OCO2 (centres undefined)	none
O=C1C=C(Nc2ccc(Cl)cc2)CC(c2ccc(Cl)cc2)C1 (centres undefined)	WT yeast gro inh 68.0 (no result: Insulin prom up)
CCOc1ccc(/C=N/NC(=S)NC2CC3CC2C2C=CCC32)cc1 (centres undefined)	SKKanGAS inh 64 (no result: Autophagy mod, WT yeast gro inh)
O=[N+]([O-])c1ncccc1OCc1ccc(Br)cc1F	none (no result: Insulin prom up, Autophagy mod, KCC2 mod, Rad51 HR inh, WT yeast gro inh)
Oc1[nH]c2ccccc2c1N=Nc1nc2ccccc2s1	KCC2 mod 6.05 (no result: Insulin prom up, Rad51 HR inh)
CNc1ccccc1C(C)(C)c1cc(-c2cccc([N+](=O)[O-])c2)no1	none
Cc1nc2c3cc(Cl)ccc3n(CCN3CCCCC3)c2s1	Autophagy mod active
C=CCOc1ccc2nc(NC(=O)OC)[nH]c2c1	Autophagy mod active
O=C(N/N=C/c1ccc([N+](=O)[O-])o1)c1ccc2c(c1)OCO2	none (no result: Insulin prom up, Autophagy mod, KCC2 mod, Rad51 HR inh, WT yeast gro inh)
COc1cc(Br)cc(/C=C/c2ccc3cccc(O)c3n2)c1O	SKKanGAS inh 101 (no result: Insulin prom up, Autophagy mod, KCC2 mod, Rad51 HR inh, WT yeast gro inh)
COc1ccc(S(=O)(=O)N(C)C)cc1NC(=O)Cc1c[nH]c2ccccc12	none
COc1ccc(OC)c2sc(NC(=O)c3ccc(Br)s3)nc12	KCC2 mod 6.1
O=C(CNC(=O)c1cccc(F)c1)OCCOc1cccc(Cl)c1	none (no result: Insulin prom up, Autophagy mod, KCC2 mod, Rad51 HR inh, WT yeast gro inh)
O=c1c2cc(Cl)ccc2[nH]c(=S)n1Cc1ccco1	KCC2 mod 19.8
CCc1ccc(C(=O)COC(=O)c2cccnc2Cl)cc1	none
O=C1OC[C@H](Cc2ccc3c(c2)OCO3)/C1=C\c1ccc2c(c1)OCO2	none (no result: Insulin prom up, Autophagy mod, KCC2 mod, Rad51 HR inh, WT yeast gro inh)
c1ccc(-c2nnc(C3CC(c4ccncc4)=NO3)o2)cc1 (centres undefined)	none (no result: Insulin prom up, Autophagy mod, KCC2 mod, WT yeast gro inh)
NC(=O)[C@@H]1CCCN1C(=O)c1ccc2nc(Cc3cccc(Cl)c3)oc2c1	none (no result: Insulin prom up, Autophagy mod, KCC2 mod, Rad51 HR inh, WT yeast gro inh)
OCCC1CN(C/C(Cl)=C/c2ccccc2)CCN1C1CCCC1 (centres undefined)	Autophagy mod active
CCOc1cc(N2CCOCC2)c(OCC)cc1NC(=O)COC(=O)CCOc1cc(C)ccc1C	none (no result: Insulin prom up, Autophagy mod, KCC2 mod, Rad51 HR inh, WT yeast gro inh)
CCC(=O)Nc1cc(C(=O)OCc2ccc(C(=O)Oc3ccccc3)cc2)ccc1C	none (no result: Insulin prom up, Rad51 HR inh)
Cc1c(C)c2ccc(OC(C)C(=O)NCCCN3CCOCC3)c(C)c2oc1=O (centres undefined)	none (no result: Insulin prom up, Autophagy mod, KCC2 mod, Rad51 HR inh, WT yeast gro inh)
Cc1ccc(/C=C2/Sc3ccc(C(=O)N4CCN(C)CC4)cc3NC2=O)cc1	SKKanGAS inh 53.7 (no result: Insulin prom up, Autophagy mod, KCC2 mod, Rad51 HR inh, WT yeast gro inh)
CC(C)C1O/C(=N/C(=O)Nc2ccc(Cl)c(Cl)c2)NC1=O (centres undefined)	SKKanGAS inh 79

Screening data as filed in PubChem BioAssay.
